Experimental data from different studies.
Protocols differ between the studies behind these lines. ≈ marks a conversion by molar mass, not a printed value.
Organism: Cryptococcus neoformans

The IC50 of `C#CCCCCCCCCCCCC(O)CC(O)CO` (stereo not shown) is reported as 8 µg/mL (≈ 28.1 µM) (microbial growth, broth dilution; ATCC90113).
`O=C(CCCCCC[P+](c1ccccc1)(c1ccccc1)c1ccccc1)Nc1ccc(O)c(O)c1.[Br-]` gave an MIC of over 32 µg/mL (microbial growth, broth dilution; ATCC208821; 24 h).
For `C[C@@H]1[C@H](O)[C@@H](C)/C=C/C=C/C=C/C=C/C=C/C=C/C=C/[C@H](O[C@@H]2O[C@H](C)[C@@H](O)[C@H](N)[C@@H]2O)C[C@@H]2O[C@](O)(C[C@@H](O)C[C@@H](O)[C@H](O)CC[C@@H](O)C[C@@H](O)CC(=O)O[C@H]1C)C[C@H](O)[C@H]2C(=O)O`, the MIC was 1.25 µg/mL (microbial growth; ATCC90113).
`O=C(CCc1cc(O)c(O)c(O)c1)NCCCCCCCC[P+](c1ccccc1)(c1ccccc1)c1ccccc1.[Br-]` has an MIC of over 32 µg/mL (microbial growth, broth dilution; ATCC208821; 24 h).
`CCCCCCCCCCCCCC(O)CC(O)CO` (stereo not shown) gave an IC50 of 32.9 µg/mL (≈ 114 µM) (microbial growth, broth dilution; ATCC90113).
With `C[C@@H]1[C@H](O)[C@@H](C)/C=C/C=C/C=C/C=C/C=C/C=C/C=C/[C@H](O[C@@H]2O[C@H](C)[C@@H](O)[C@H](N)[C@@H]2O)C[C@@H]2O[C@](O)(C[C@@H](O)C[C@@H](O)[C@H](O)CC[C@@H](O)C[C@@H](O)CC(=O)O[C@H]1C)C[C@H](O)[C@H]2C(=O)O` the MFC was 0.68 µM (≈ 0.628 µg/mL) (microbial killing; ATCC90113).
`C[C@@H]1[C@H](O)[C@@H](C)/C=C/C=C/C=C/C=C/C=C/C=C/C=C/[C@H](O[C@@H]2O[C@H](C)[C@@H](O)[C@H](N)[C@@H]2O)C[C@@H]2O[C@](O)(C[C@@H](O)C[C@@H](O)[C@H](O)CC[C@@H](O)C[C@@H](O)CC(=O)O[C@H]1C)C[C@H](O)[C@H]2C(=O)O` has an IC50 of 1.14 µg/mL (≈ 1.23 µM) (microbial growth; ATCC90113).
For `O=C(CCCCCCCCCC[P+](c1ccccc1)(c1ccccc1)c1ccccc1)Nc1ccc(O)c(O)c1.[Br-]`, the MIC was over 32 µg/mL (microbial growth, broth dilution; ATCC208821; 24 h).
`Cc1occc(=O)c1O` has an MIC of over 100 µM (microbial growth, broth dilution; 48 h).
`C=CCCCCCCCCCCCC(O)CC(O)CO` (stereo not shown) gave an IC50 of over 200 µg/mL (microbial growth, broth dilution; ATCC90113).
